# Measured values: ChEMBL document CHEMBL5058577, “EUbOPEN Chemogenomics Library 2 (Multiplex)” (2022)
# Test system: Fibroblast
# Assay: Multiplex assay against human fibroblast
# Assay type: toxicity, cell-based
# Summary of the method: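 Live cells carried four stains from seeding: Hoechst33342, BioTracker Green Microtubule Cytoskeleton Dye, MitoTracker Red and Annexin V Alexa Fluor 680. They were imaged on a CQ1 microscope at 37°C and 5% CO2 after compound addition. Using CellPathfinder machine-learning gating, cells were split into Hoechst high-intensity objects or normal cells, normal cells into healthy, pyknosed or fragmented nuclei, and pyknosed cells into mitotic or apoptotic; tubulin, mitochondrial-mass and membrane-permeability phenotypes are per cents of healthy-nucleus cells.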
# [1] = 12 h, 1 µM, compound concentration 1 uM, replicate 1
# [2] = 12 h, 1 µM, compound concentration 1 uM, replicate 2
# [3] = 12 h, 10 µM, compound concentration 10 uM, replicate 1
# [4] = 12 h, 10 µM, compound concentration 10 uM, replicate 2
# [5] = 24 h, 1 µM, compound concentration 1 uM, replicate 1
# [6] = 24 h, 1 µM, compound concentration 1 uM, replicate 2
# [7] = 24 h, 10 µM, compound concentration 10 uM, replicate 1
# [8] = 24 h, 10 µM, compound concentration 10 uM, replicate 2
# [9] = 48 h, 1 µM, compound concentration 1 uM, replicate 1
# [10] = 48 h, 1 µM, compound concentration 1 uM, replicate 2
# [11] = 48 h, 10 µM, compound concentration 10 uM, replicate 1
# [12] = 48 h, 10 µM, compound concentration 10 uM, replicate 2
smiles,measurement,setting,value
Cn1cc(C(=O)OCC2CCN(CCNS(C)(=O)=O)CC2)c2ccccc21,Population Apoptotic (%),[1],44%
same,Population Fragmented Nuclei (%),[1],13%
same,Population Healthy Nuclei (%),[1],71%
same,Population Hoechst High Intensity Objects (%),[1],1%
same,Population Membrane Permeable-Phenotype (%),[1],0%
same,Population Mitochondria Different-Phenotype (%),[1],3%
same,Population Mitotic Cells (%),[1],55%
same,Population Normal (%),[1],98%
same,Population Pyknosed Nuclei (%),[1],14%
same,Population Tubulin-Different-Phenotype (%),[1],23%
same,Total Cell Count,[1],202
same,Population Apoptotic (%),[2],33%
same,Population Fragmented Nuclei (%),[2],21%
same,Population Healthy Nuclei (%),[2],46%
same,Population Hoechst High Intensity Objects (%),[2],4%
same,Population Membrane Permeable-Phenotype (%),[2],9%
same,Population Mitochondria Different-Phenotype (%),[2],1%
same,Population Mitotic Cells (%),[2],66%
same,Population Normal (%),[2],95%
same,Population Pyknosed Nuclei (%),[2],32%
same,Population Tubulin-Different-Phenotype (%),[2],37%
same,Total Cell Count,[2],164
same,Population Apoptotic (%),[3],48%
same,Population Fragmented Nuclei (%),[3],29%
same,Population Healthy Nuclei (%),[3],55%
same,Population Hoechst High Intensity Objects (%),[3],3%
same,Population Membrane Permeable-Phenotype (%),[3],0%
same,Population Mitochondria Different-Phenotype (%),[3],9%
same,Population Mitotic Cells (%),[3],51%
same,Population Normal (%),[3],96%
same,Population Pyknosed Nuclei (%),[3],14%
same,Population Tubulin-Different-Phenotype (%),[3],41%
same,Total Cell Count,[3],207
same,Population Apoptotic (%),[4],25%
same,Population Fragmented Nuclei (%),[4],32%
same,Population Healthy Nuclei (%),[4],51%
same,Population Hoechst High Intensity Objects (%),[4],5%
same,Population Membrane Permeable-Phenotype (%),[4],5%
same,Population Mitochondria Different-Phenotype (%),[4],7%
same,Population Mitotic Cells (%),[4],75%
same,Population Normal (%),[4],94%
same,Population Pyknosed Nuclei (%),[4],16%
same,Population Tubulin-Different-Phenotype (%),[4],47%
same,Total Cell Count,[4],184
same,Population Apoptotic (%),[5],31%
same,Population Fragmented Nuclei (%),[5],13%
same,Population Healthy Nuclei (%),[5],74%
same,Population Hoechst High Intensity Objects (%),[5],5%
same,Population Membrane Permeable-Phenotype (%),[5],0%
same,Population Mitochondria Different-Phenotype (%),[5],0%
same,Population Mitotic Cells (%),[5],68%
same,Population Normal (%),[5],94%
same,Population Pyknosed Nuclei (%),[5],11%
same,Population Tubulin-Different-Phenotype (%),[5],23%
same,Total Cell Count,[5],201
same,Population Apoptotic (%),[6],30%
same,Population Fragmented Nuclei (%),[6],25%
same,Population Healthy Nuclei (%),[6],47%
same,Population Hoechst High Intensity Objects (%),[6],2%
same,Population Membrane Permeable-Phenotype (%),[6],7%
same,Population Mitochondria Different-Phenotype (%),[6],6%
same,Population Mitotic Cells (%),[6],69%
same,Population Normal (%),[6],97%
same,Population Pyknosed Nuclei (%),[6],26%
same,Population Tubulin-Different-Phenotype (%),[6],48%
same,Total Cell Count,[6],168
same,Population Apoptotic (%),[7],80%
same,Population Fragmented Nuclei (%),[7],33%
same,Population Healthy Nuclei (%),[7],53%
same,Population Hoechst High Intensity Objects (%),[7],5%
same,Population Membrane Permeable-Phenotype (%),[7],0%
same,Population Mitochondria Different-Phenotype (%),[7],3%
same,Population Mitotic Cells (%),[7],20%
same,Population Normal (%),[7],94%
same,Population Pyknosed Nuclei (%),[7],13%
same,Population Tubulin-Different-Phenotype (%),[7],42%
same,Total Cell Count,[7],201
same,Population Apoptotic (%),[8],41%
same,Population Fragmented Nuclei (%),[8],40%
same,Population Healthy Nuclei (%),[8],43%
same,Population Hoechst High Intensity Objects (%),[8],4%
same,Population Membrane Permeable-Phenotype (%),[8],3%
same,Population Mitochondria Different-Phenotype (%),[8],5%
same,Population Mitotic Cells (%),[8],58%
same,Population Normal (%),[8],95%
same,Population Pyknosed Nuclei (%),[8],16%
same,Population Tubulin-Different-Phenotype (%),[8],52%
same,Total Cell Count,[8],188
same,Population Apoptotic (%),[9],54%
same,Population Fragmented Nuclei (%),[9],14%
same,Population Healthy Nuclei (%),[9],72%
same,Population Hoechst High Intensity Objects (%),[9],5%
same,Population Membrane Permeable-Phenotype (%),[9],0%
same,Population Mitochondria Different-Phenotype (%),[9],1%
same,Population Mitotic Cells (%),[9],45%
same,Population Normal (%),[9],94%
same,Population Pyknosed Nuclei (%),[9],12%
same,Population Tubulin-Different-Phenotype (%),[9],23%
same,Total Cell Count,[9],197
same,Population Apoptotic (%),[10],52%
same,Population Fragmented Nuclei (%),[10],33%
same,Population Healthy Nuclei (%),[10],54%
same,Population Hoechst High Intensity Objects (%),[10],4%
same,Population Membrane Permeable-Phenotype (%),[10],5%
same,Population Mitochondria Different-Phenotype (%),[10],2%
same,Population Mitotic Cells (%),[10],47%
same,Population Normal (%),[10],95%
same,Population Tubulin-Different-Phenotype (%),[10],43%
same,Total Cell Count,[10],177
same,Population Apoptotic (%),[11],68%
same,Population Fragmented Nuclei (%),[11],28%
same,Population Healthy Nuclei (%),[11],58%
same,Population Hoechst High Intensity Objects (%),[11],9%
same,Population Membrane Permeable-Phenotype (%),[11],0%
same,Population Mitochondria Different-Phenotype (%),[11],9%
same,Population Mitotic Cells (%),[11],32%
same,Population Normal (%),[11],90%
same,Population Pyknosed Nuclei (%),[11],13%
same,Population Tubulin-Different-Phenotype (%),[11],49%
same,Total Cell Count,[11],199
same,Population Apoptotic (%),[12],50%
same,Population Fragmented Nuclei (%),[12],40%
same,Population Healthy Nuclei (%),[12],46%
same,Population Hoechst High Intensity Objects (%),[12],6%
same,Population Membrane Permeable-Phenotype (%),[12],2%
same,Population Mitochondria Different-Phenotype (%),[12],8%
same,Population Mitotic Cells (%),[12],50%
same,Population Normal (%),[12],93%
same,Population Pyknosed Nuclei (%),[12],12%
same,Population Tubulin-Different-Phenotype (%),[12],60%
same,Total Cell Count,[12],190
